Active and inactive are the calls of the source. The rule behind the calls is not given here.
What was measured:
Rattus norvegicus [1] = test: Anticonvulsant activity in po dosed albino Sprague-Dawley rat measured at 5 hrs by maximal electroshock seizure test; assay type: functional
How it was run: (§1)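 Screened under the NIH anticonvulsant program in male albino Carworth Farms No. 1 mice (ip) and male albino Sprague-Dawley rats (ip or oral). Protection tested by maximal electroshock or 6 Hz (32 mA) psychomotor stimulation.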

Mus musculus [2] = test: Anticonvulsant activity in ip dosed albino Carworth Farms No. 1 mouse measured at 1 hr by maximal electroshock seizure test; assay type: functional; conditions: Carworth Farms No. 1, ip; how it was run: as §1
Rattus norvegicus [3] = species: Rattus norvegicus; test: Effect on steady state fast-inactivation of voltage-gated sodium channel in rat embryonic cortical neurons at 10 uM by whole cell patch-clamp electrophysiology
How it was run: (§2)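 Rat embryonic day 19 cortical neurons, cultured 7–10 days, were whole-cell voltage-clamped at room temperature with 1–2 MΩ electrodes, with compound at 10 μM and 0.1% DMSO as control. Fast inactivation: 500 ms prepulses, then a test pulse. Activation: conductance G = I/(Vm − Vrev). V1/2 and k came from Boltzmann fits to individual cells, averaged (mean ± SEM), 5–7 cells per condition.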

Mus musculus [4] = test: Anticonvulsant activity in ip dosed albino Carworth Farms No. 1 mouse measured at 0.5 hrs by 6Hz (32 mA) psychomotor seizure test; assay type: functional; conditions: Carworth Farms No. 1, ip; how it was run: as §1
Rattus norvegicus [5] = species: Rattus norvegicus; test: Effect on steady state activation of voltage-gated sodium channel in rat embryonic cortical neurons at 10 uM by whole cell patch-clamp electrophysiology; how it was run: as §2
Mus musculus [6] = test: Anticonvulsant activity in ip dosed albino Carworth Farms No. 1 mouse measured at 0.5 - 2.0 hrs by maximal electroshock seizure test; assay type: functional; conditions: Carworth Farms No. 1, ip; how it was run: as §1
Rattus norvegicus [7] = species: Rattus norvegicus; test: Frequency-dependent inhibition of voltage-gated sodium channel in rat embryonic cortical neurons assessed as current amplitude at 10 uM measured at holding potential of -80 mV by whole cell patch-clamp electrophysiology
How it was run: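 E19 rat cortical neurons cultured 7–10 days were recorded by whole-cell voltage clamp at room temperature. Compound was at 10 μM versus 0.1% DMSO. A pulse train was applied, and available current was taken as peak current at pulse N divided by peak at pulse 1.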

[8] = (§3) Neurotoxicity in ip dosed albino Carworth Farms No. 1 mouse measured at 0.5 hrs by rotarod test; assay type: toxicity, organism-based; conditions: Carworth Farms No. 1, mouse, in vivo
How it was run: (§4)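 Male albino Carworth Farms No. 1 mice were dosed ip. Protective index = TD50/ED50, the ED50 taken from the ip maximal electroshock test.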

Rattus norvegicus [9] = species: Rattus norvegicus; test: Inhibition of voltage-gated sodium channel in rat embryonic cortical neurons assessed as decrease in fraction of current available at 10 uM measured at -50 mV by whole cell patch-clamp electrophysiology
How it was run: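 Embryonic cortical neurons were treated with 10 μM compound or 0.1% DMSO, whole-cell voltage clamp at room temperature. Slow inactivation was assessed at −50 mV, with the fraction inactivated taken as 1 minus the normalized INa. Student's t-test; 5–8 cells per condition.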

Mus musculus [10] = test: Anticonvulsant activity in ip dosed albino Carworth Farms No. 1 mouse measured at 0.25 hrs by maximal electroshock seizure test; assay type: functional; conditions: Carworth Farms No. 1, ip; how it was run: as §1
[11] = Protective index, ratio of TD50 for neurotoxicity in ip dosed albino Carworth Farms No. 1 mouse to ED50 for anticonvulsant activity in ip dosed MES albino Carworth Farms No. 1 mouse model; assay type: toxicity, organism-based; conditions: in vivo, read-out: Ratio TD50/ED50; how it was run: as §4
[12] = Neurotoxicity in ip dosed albino Carworth Farms No. 1 mouse measured at 0.25 hrs by rotarod test; assay type: toxicity, organism-based; conditions: in vivo
Rattus norvegicus [13] = test: Anticonvulsant activity in po dosed albino Sprague-Dawley rat measured at 0.25 - 1 hr by maximal electroshock seizure test; assay type: functional; how it was run: as §1
[14] = Behavioural toxicity in ip dosed albino Sprague-Dawley rat measured at 1 hr; assay type: organism-based; conditions: in vivo
How it was run: (§5)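 Male albino Sprague-Dawley rats were dosed ip or orally. […] Protective index = TD50/ED50, the ED50 taken from maximal electroshock by the same route.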

Rattus norvegicus [15] = test: Anticonvulsant activity in ip dosed albino Sprague-Dawley rat measured at 0.25 hrs by maximal electroshock seizure test; assay type: functional; how it was run: as §1
[16] = Protective index, ratio of TD50 for behavioural toxicity in ip dosed albino Sprague-Dawley rat to ED50 for anticonvulsant activity in ip dosed MES albino Sprague-Dawley rat model; assay type: organism-based; conditions: in vivo, read-out: Ratio TD50/ED50; how it was run: as §5
Rattus norvegicus [17] = species: Rattus norvegicus; test: Inhibition of voltage-gated sodium channel in rat embryonic cortical neurons assessed as half-maximal voltage for steady state activation at 10 uM by whole cell patch-clamp electrophysiology (reference value: -27.1 +/- 1.3 mV); how it was run: as §2
[18] = Behavioural toxicity in po dosed albino Sprague-Dawley rat measured at 0.25 - 4 hrs; assay type: organism-based; conditions: in vivo; how it was run: as §5
[19] = Behavioural toxicity in ip dosed albino Sprague-Dawley rat measured at 0.25 hrs; assay type: organism-based; conditions: in vivo; how it was run: as §5
Rattus norvegicus [20] = test: Anticonvulsant activity in po dosed albino Sprague-Dawley rat measured at 0.5 hrs by maximal electroshock seizure test; assay type: functional; how it was run: as §1
[21] = Behavioural toxicity in po dosed albino Sprague-Dawley rat; conditions: in vivo
Rattus norvegicus [22] = test: Anticonvulsant activity in po dosed albino Sprague-Dawley rat by maximal electroshock seizure test; assay type: functional
How it was run: (§6)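 Screened under the NIH Anticonvulsant Screening Program in male rodents, with mice and rats dosed ip and rats also dosed po. Maximal electroshock (MES) and 6 Hz (32 mA) psychomotor seizure tests were run.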

Rattus norvegicus [23] = test: Anticonvulsant activity in ip dosed albino Sprague-Dawley rat by maximal electroshock seizure test; assay type: functional; how it was run: as §6
[24] = Behavioural toxicity in po dosed albino Sprague-Dawley rat measured at 0.5 hrs; assay type: organism-based; conditions: in vivo; how it was run: as §5
Rattus norvegicus [25] = test: Anticonvulsant activity in po dosed albino Sprague-Dawley rat measured at 1 hr by maximal electroshock seizure test; assay type: functional; how it was run: as §1
Mus musculus [26] = test: Anticonvulsant activity in ip dosed albino Carworth Farms No. 1 mouse measured at 0.5 hrs by maximal electroshock seizure test; assay type: functional; conditions: Carworth Farms No. 1, ip; how it was run: as §1
Rattus norvegicus [27] = test: Anticonvulsant activity in ip dosed albino Sprague-Dawley rat measured at 0.5 hrs by maximal electroshock seizure test; assay type: functional; how it was run: as §6
[28] = Behavioural toxicity in ip dosed albino Sprague-Dawley rat measured at 0.5 hrs; assay type: organism-based; conditions: in vivo
[29] = Protective index, ratio of TD50 for behavioural toxicity in po dosed albino Sprague-Dawley rat to ED50 for anticonvulsant activity in po dosed MES albino Sprague-Dawley rat model; assay type: organism-based; conditions: in vivo, read-out: Ratio TD50/ED50
How it was run: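 Male albino Sprague-Dawley rats were dosed ip or orally. Protective index = TD50/ED50, the ED50 taken from maximal electroshock by the same route.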

Rattus norvegicus [30] = species: Rattus norvegicus; test: Inhibition of voltage-gated sodium channel in rat embryonic cortical neurons assessed as transition of channels to slow-inactivated state at 10 uM measured at -50 mV by whole cell patch-clamp electrophysiology
How it was run: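 E19 rat cortical neurons cultured 7–10 days were recorded by whole-cell voltage clamp at room temperature, with electrodes of 1–2 MΩ. Compound was at 10 μM versus 0.1% DMSO control. Slow inactivation at −50 mV was calculated as 1 minus normalized peak INa, from 5–8 cells per condition.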

Mus musculus [31] = test: Anticonvulsant activity in ip dosed albino Carworth Farms No. 1 mouse measured at 0.25 hrs by 6Hz (32 mA) psychomotor seizure test; assay type: functional; conditions: Carworth Farms No. 1, ip; how it was run: as §1
Rattus norvegicus [32] = test: Anticonvulsant activity in po dosed albino Sprague-Dawley rat measured at 0.5 - 4 hrs by maximal electroshock seizure test; assay type: functional; how it was run: as §1
Mus musculus [33] = test: as §3; assay type: toxicity, organism-based; conditions: mouse, in vivo, 0.5 h; how it was run: as §4
Mus musculus [34] = test: Anticonvulsant activity in ip dosed albino Carworth Farms No. 1 mouse measured at 0.25-0.5 hrs by 6Hz (32 mA) psychomotor seizure test; assay type: functional; conditions: Carworth Farms No. 1, ip; how it was run: as §6
Rattus norvegicus [35] = test: Anticonvulsant activity in po dosed albino Sprague-Dawley rat measured at 0.25 - 4.0 hrs by maximal electroshock seizure test; assay type: functional; how it was run: as §6
Mus musculus [36] = test: Anticonvulsant activity in ip dosed albino Carworth Farms No. 1 mouse by maximal electroshock seizure test; assay type: functional; conditions: Carworth Farms No. 1, ip; how it was run: as §6

CCC1(c2ccccc2)C(=O)NC(=O)NC1=O [PHENOBARBITAL] showed an ED50 (Rattus norvegicus [1]) of 9.1 mg/kg and an ED50 (Mus musculus [2]) of 22 mg/kg.

In the case of COC[C@@H](NC(C)=O)C(=O)NCc1ccc(Oc2ccccc2)cc1, the Activity (Rattus norvegicus [3]) is reported as “inactive”, the ED50 (Mus musculus [4]) is reported as under 30 mg/kg and the Activity (Rattus norvegicus [5]) is reported as “inactive”. The ED50 (Mus musculus [6]) was under 30 mg/kg, the inhibition (Rattus norvegicus [7]) was “inactive” and the TD50 at 0.5 h [8] was under 100 mg/kg. For the same compound, the inhibition (Rattus norvegicus [9]) was “Active”.

Compound COC[C@@H](NC(C)=O)C(=O)NCc1ccc(Oc2cccc(OC)c2)cc1 has an ED50 (Mus musculus [4]) of under 100 mg/kg, an ED50 (Mus musculus [10]) of 13 mg/kg and a selectivity ratio [11] of 6.5. For the same compound, the TD50 at 0.25 h [12] was 85 mg/kg, the ED50 (Rattus norvegicus [13]) was 30 mg/kg and the TD50 at 1 h [14] was 120 mg/kg. The ED50 (Rattus norvegicus [15]) was 15 mg/kg, the selectivity ratio [16] was 8 and the V1/2 (Rattus norvegicus [17]) was -36.8 mV. The TD50 [18] was over 30 mg/kg and the inhibition (Rattus norvegicus [7]) was “inactive”.

Compound COC[C@@H](NC(C)=O)C(=O)NCc1ccc(Oc2cccc(C)c2)cc1 has an ED50 (Mus musculus [4]) of 100 mg/kg, an ED50 (Mus musculus [10]) of 14 mg/kg and a selectivity ratio [11] of 4.6. The TD50 at 0.25 h [12] was 65 mg/kg, the TD50 at 0.25 h [19] was 140 mg/kg and the ED50 (Rattus norvegicus [15]) was 12 mg/kg. For the same compound, the selectivity ratio [16] was 12, the TD50 [18] was over 30 mg/kg and the ED50 (Rattus norvegicus [20]) was under 30 mg/kg. For the same compound, the inhibition (Rattus norvegicus [7]) was “inactive”.

Compound O=C1NC(=O)C(c2ccccc2)(c2ccccc2)N1 [PHENYTOIN] has a TD50 [21] of over 1000 mg/kg, an ED50 (Rattus norvegicus [22]) of 28 mg/kg and an ED50 (Rattus norvegicus [23]) of 2.4 mg/kg.

Compound CCCC(CCC)C(=O)O [VALPROIC ACID] has an ED50 (Mus musculus [10]) of 270 mg/kg.

COC[C@@H](NC(C)=O)C(=O)NCc1ccc(Oc2cccc(Cl)c2)cc1 gave a TD50 at 0.5 h [24] of 210 mg/kg, an ED50 (Rattus norvegicus [25]) of 12 mg/kg and an ED50 (Mus musculus [26]) of 9.4 mg/kg. It also gave a selectivity ratio [11] of 5, a TD50 at 0.25 h [12] of 47 mg/kg and an ED50 (Rattus norvegicus [27]) of 5.9 mg/kg. For the same compound, the selectivity ratio [16] was 8.3, the TD50 at 0.5 h [28] was 49 mg/kg and the selectivity ratio [29] was 18. The inhibition (Rattus norvegicus [30]) was “Active”, the inhibition (Rattus norvegicus [7]) was “inactive” and the ED50 (Mus musculus [31]) was 20 mg/kg.

For COC[C@@H](NC(C)=O)C(=O)NCc1ccc(Oc2cccc(C(F)(F)F)c2)cc1, the ED50 (Mus musculus [4]) was under 100 mg/kg, the ED50 (Mus musculus [26]) was 10 mg/kg and the V1/2 (Rattus norvegicus [17]) was -35.6 mV. The TD50 [18] was over 30 mg/kg, the ED50 (Rattus norvegicus [32]) was under 30 mg/kg and the inhibition (Rattus norvegicus [7]) was “inactive”. The TD50 (Mus musculus [33]) was over 100 mg/kg.

In the case of COC[C@@H](NC(C)=O)C(=O)NCc1ccc(Oc2cccc(F)c2)cc1, the ED50 (Mus musculus [10]) is reported as 5.5 mg/kg, the selectivity ratio [11] is reported as 4.2 and the ED50 (Mus musculus [34]) is reported as 10 mg/kg. The TD50 [18] was over 10 mg/kg, the inhibition (Rattus norvegicus [7]) was “inactive” and the ED50 (Rattus norvegicus [35]) was under 10 mg/kg.

C[C@H](NCc1ccc(OCc2cccc(F)c2)cc1)C(N)=O [SAFINAMIDE] gave an ED50 (Rattus norvegicus [22]) of 12 mg/kg and an ED50 (Mus musculus [36]) of 4.1 mg/kg.

COC[C@@H](NC(C)=O)C(=O)NCc1ccccc1 [LACOSAMIDE] showed a TD50 at 0.5 h [24] of over 500 mg/kg and an ED50 (Mus musculus [4]) of 10 mg/kg.

— ChEMBL document CHEMBL3588826, “Chimeric derivatives of functionalized amino acids and α-aminoamides: compounds with anticonvulsant activity in seizure models and inhibitory actions on central, peripheral, and cardiac isoforms of voltage-gated sodium channels” (Bioorg Med Chem, 2015)
